Data: ChEMBL document CHEMBL4689842, “EUbOPEN Chemogenomics Library wave 1” (2021)

System: HEK-293T
Assay: Multiplex assay against HEK293T;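 on Population Tubulin-Different-Phenotype (%): share of the cells with healthy nuclei that show this phenotype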
Type: toxicity, cell-based
Conditions: human
Outline: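 Hoechst33342, BioTracker Green Microtubule Cytoskeleton Dye, MitoTracker Red and Annexin V Alexa Fluor 680 were added to live cells at seeding, and imaging on a CQ1 microscope at 37°C and 5% CO2 followed compound addition. Gating by CellPathfinder machine learning separated cells into Hoechst high-intensity objects or normal cells, then normal cells into healthy, pyknosed or fragmented nuclei, then pyknosed cells into mitotic or apoptotic. Per cents of healthy-nucleus cells are reported for the tubulin, mitochondrial-mass and membrane-permeability phenotypes.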

[1] = 12 h, 1 µM, compound concentration 1 uM, replicate 1
[2] = 12 h, 1 µM, compound concentration 1 uM, replicate 2
[3] = 12 h, 10 µM, compound concentration 10 uM, replicate 1
[4] = 12 h, 10 µM, compound concentration 10 uM, replicate 2
[5] = 24 h, 1 µM, compound concentration 1 uM, replicate 1
[6] = 24 h, 1 µM, compound concentration 1 uM, replicate 2
[7] = 24 h, 10 µM, compound concentration 10 uM, replicate 1
[8] = 24 h, 10 µM, compound concentration 10 uM, replicate 2
[9] = 48 h, 1 µM, compound concentration 1 uM, replicate 1
[10] = 48 h, 1 µM, compound concentration 1 uM, replicate 2
[11] = 48 h, 10 µM, compound concentration 10 uM, replicate 1
[12] = 48 h, 10 µM, compound concentration 10 uM, replicate 2

O=C(Nc1cccnn1)N1CCC(=Cc2cccc(Oc3ccc(C(F)(F)F)cn3)c2)CC1
Population Apoptotic (%) [1]: 22% | Population Fragmented Nuclei (%) [1]: 20% | Population Healthy Nuclei (%) [1]: 46% | Population Hoechst High Intensity Objects (%) [1]: 16% | Population Membrane Permeable-Phenotype (%) [1]: 10% | Population Mitochondria Different-Phenotype (%) [1]: 17% | Population Mitotic Cells (%) [1]: 77% | Population Normal (%) [1]: 83% | Population Pyknosed Nuclei (%) [1]: 33% | Population Tubulin-Different-Phenotype (%) [1]: 29% | Total Cell Count [1]: 578 | Population Apoptotic (%) [2]: 17% | Population Fragmented Nuclei (%) [2]: 5% | Population Healthy Nuclei (%) [2]: 83% | Population Hoechst High Intensity Objects (%) [2]: 9% | Population Membrane Permeable-Phenotype (%) [2]: 7% | Population Mitochondria Different-Phenotype (%) [2]: 30% | Population Mitotic Cells (%) [2]: 82% | Population Normal (%) [2]: 90% | Population Pyknosed Nuclei (%) [2]: 11% | Population Tubulin-Different-Phenotype (%) [2]: 62% | Total Cell Count [2]: 1415 | Population Apoptotic (%) [3]: 30% | Population Fragmented Nuclei (%) [3]: 13% | Population Healthy Nuclei (%) [3]: 67% | Population Hoechst High Intensity Objects (%) [3]: 9% | Population Membrane Permeable-Phenotype (%) [3]: 3% | Population Mitochondria Different-Phenotype (%) [3]: 4% | Population Mitotic Cells (%) [3]: 69% | Population Normal (%) [3]: 90% | Population Pyknosed Nuclei (%) [3]: 18% | Population Tubulin-Different-Phenotype (%) [3]: 5% | Total Cell Count [3]: 619 | Population Apoptotic (%) [4]: 8% | Population Fragmented Nuclei (%) [4]: 7% | Population Healthy Nuclei (%) [4]: 88% | Population Hoechst High Intensity Objects (%) [4]: 1% | Population Membrane Permeable-Phenotype (%) [4]: 1% | Population Mitochondria Different-Phenotype (%) [4]: 12% | Population Mitotic Cells (%) [4]: 91% | Population Normal (%) [4]: 98% | Population Pyknosed Nuclei (%) [4]: 4% | Population Tubulin-Different-Phenotype (%) [4]: 6% | Total Cell Count [4]: 1821 | Population Apoptotic (%) [5]: 31% | Population Fragmented Nuclei (%) [5]: 16% | Population Healthy Nuclei (%) [5]: 56% | Population Hoechst High Intensity Objects (%) [5]: 15% | Population Membrane Permeable-Phenotype (%) [5]: 12% | Population Mitochondria Different-Phenotype (%) [5]: 19% | Population Mitotic Cells (%) [5]: 68% | Population Normal (%) [5]: 84% | Population Pyknosed Nuclei (%) [5]: 27% | Population Tubulin-Different-Phenotype (%) [5]: 54% | Total Cell Count [5]: 519 | Population Apoptotic (%) [6]: 8% | Population Fragmented Nuclei (%) [6]: 6% | Population Healthy Nuclei (%) [6]: 83% | Population Hoechst High Intensity Objects (%) [6]: 10% | Population Membrane Permeable-Phenotype (%) [6]: 10% | Population Mitochondria Different-Phenotype (%) [6]: 30% | Population Mitotic Cells (%) [6]: 91% | Population Normal (%) [6]: 89% | Population Pyknosed Nuclei (%) [6]: 10% | Population Tubulin-Different-Phenotype (%) [6]: 82% | Total Cell Count [6]: 1537 | Population Apoptotic (%) [7]: 17% | Population Fragmented Nuclei (%) [7]: 9% | Population Healthy Nuclei (%) [7]: 83% | Population Hoechst High Intensity Objects (%) [7]: 4% | Population Membrane Permeable-Phenotype (%) [7]: 8% | Population Mitochondria Different-Phenotype (%) [7]: 2% | Population Mitotic Cells (%) [7]: 82% | Population Normal (%) [7]: 95% | Population Pyknosed Nuclei (%) [7]: 7% | Population Tubulin-Different-Phenotype (%) [7]: 5% | Total Cell Count [7]: 783 | Population Apoptotic (%) [8]: 2% | Population Fragmented Nuclei (%) [8]: 22% | Population Healthy Nuclei (%) [8]: 74% | Population Hoechst High Intensity Objects (%) [8]: 3% | Population Membrane Permeable-Phenotype (%) [8]: 3% | Population Mitotic Cells (%) [8]: 97% | Population Normal (%) [8]: 96% | Population Pyknosed Nuclei (%) [8]: 2% | Population Tubulin-Different-Phenotype (%) [8]: 8% | Total Cell Count [8]: 3029

CCOC(=O)c1c(C)[nH]c2ccc3c(c12)CN1CCc2cc(OC)ccc2C1O3 (stereo unspecified)
Population Apoptotic (%) [1]: 61% | Population Fragmented Nuclei (%) [1]: 14% | Population Healthy Nuclei (%) [1]: 30% | Population Hoechst High Intensity Objects (%) [1]: 14% | Population Membrane Permeable-Phenotype (%) [1]: 1% | Population Mitochondria Different-Phenotype (%) [1]: 100% | Population Mitotic Cells (%) [1]: 38% | Population Normal (%) [1]: 85% | Population Pyknosed Nuclei (%) [1]: 54% | Total Cell Count [1]: 228 | Population Apoptotic (%) [2]: 36% | Population Fragmented Nuclei (%) [2]: 4% | Population Healthy Nuclei (%) [2]: 28% | Population Hoechst High Intensity Objects (%) [2]: 5% | Population Membrane Permeable-Phenotype (%) [2]: 5% | Population Mitochondria Different-Phenotype (%) [2]: 88% | Population Mitotic Cells (%) [2]: 63% | Population Normal (%) [2]: 94% | Population Pyknosed Nuclei (%) [2]: 67% | Population Tubulin-Different-Phenotype (%) [2]: 86% | Total Cell Count [2]: 132 | Population Apoptotic (%) [3]: 90% | Population Fragmented Nuclei (%) [3]: 12% | Population Hoechst High Intensity Objects (%) [3]: 20% | Population Membrane Permeable-Phenotype (%) [3]: 0% | Population Mitochondria Different-Phenotype (%) [3]: 100% | Population Mitotic Cells (%) [3]: 9% | Population Normal (%) [3]: 79% | Population Pyknosed Nuclei (%) [3]: 76% | Population Tubulin-Different-Phenotype (%) [3]: 95% | Total Cell Count [3]: 266 | Population Apoptotic (%) [4]: 88% | Population Fragmented Nuclei (%) [4]: 5% | Population Healthy Nuclei (%) [4]: 10% | Population Hoechst High Intensity Objects (%) [4]: 12% | Population Membrane Permeable-Phenotype (%) [4]: 7% | Population Mitochondria Different-Phenotype (%) [4]: 92% | Population Mitotic Cells (%) [4]: 11% | Population Normal (%) [4]: 87% | Population Pyknosed Nuclei (%) [4]: 83% | Population Tubulin-Different-Phenotype (%) [4]: 92% | Total Cell Count [4]: 156 | Population Apoptotic (%) [5]: 57% | Population Fragmented Nuclei (%) [5]: 17% | Population Healthy Nuclei (%) [5]: 47% | Population Hoechst High Intensity Objects (%) [5]: 7% | Population Membrane Permeable-Phenotype (%) [5]: 0% | Population Mitochondria Different-Phenotype (%) [5]: 94% | Population Mitotic Cells (%) [5]: 42% | Population Normal (%) [5]: 92% | Population Pyknosed Nuclei (%) [5]: 35% | Population Tubulin-Different-Phenotype (%) [5]: 80% | Total Cell Count [5]: 254 | Population Apoptotic (%) [6]: 48% | Population Fragmented Nuclei (%) [6]: 3% | Population Healthy Nuclei (%) [6]: 45% | Population Hoechst High Intensity Objects (%) [6]: 3% | Population Membrane Permeable-Phenotype (%) [6]: 5% | Population Mitochondria Different-Phenotype (%) [6]: 91% | Population Mitotic Cells (%) [6]: 51% | Population Normal (%) [6]: 96% | Population Pyknosed Nuclei (%) [6]: 51% | Population Tubulin-Different-Phenotype (%) [6]: 86% | Total Cell Count [6]: 154 | Population Apoptotic (%) [7]: 91% | Population Fragmented Nuclei (%) [7]: 15% | Population Healthy Nuclei (%) [7]: 8% | Population Hoechst High Intensity Objects (%) [7]: 22% | Population Membrane Permeable-Phenotype (%) [7]: 0% | Population Mitochondria Different-Phenotype (%) [7]: 94% | Population Mitotic Cells (%) [7]: 8% | Population Normal (%) [7]: 77% | Population Pyknosed Nuclei (%) [7]: 75% | Population Tubulin-Different-Phenotype (%) [7]: 94% | Total Cell Count [7]: 275 | Population Apoptotic (%) [8]: 92% | Population Fragmented Nuclei (%) [8]: 6% | Population Healthy Nuclei (%) [8]: 9% | Population Hoechst High Intensity Objects (%) [8]: 16% | Population Mitochondria Different-Phenotype (%) [8]: 92% | Population Mitotic Cells (%) [8]: 7% | Population Normal (%) [8]: 83% | Population Pyknosed Nuclei (%) [8]: 84% | Population Tubulin-Different-Phenotype (%) [8]: 92% | Total Cell Count [8]: 158 | Population Apoptotic (%) [9]: 52% | Population Fragmented Nuclei (%) [9]: 11% | Population Healthy Nuclei (%) [9]: 70% | Population Hoechst High Intensity Objects (%) [9]: 7% | Population Membrane Permeable-Phenotype (%) [9]: 1% | Population Mitochondria Different-Phenotype (%) [9]: 71% | Population Mitotic Cells (%) [9]: 47% | Population Normal (%) [9]: 92% | Population Pyknosed Nuclei (%) [9]: 17% | Population Tubulin-Different-Phenotype (%) [9]: 50% | Total Cell Count [9]: 354 | Population Apoptotic (%) [10]: 36% | Population Fragmented Nuclei (%) [10]: 6% | Population Healthy Nuclei (%) [10]: 72% | Population Hoechst High Intensity Objects (%) [10]: 4% | Population Membrane Permeable-Phenotype (%) [10]: 2% | Population Mitochondria Different-Phenotype (%) [10]: 52% | Population Mitotic Cells (%) [10]: 63% | Population Normal (%) [10]: 95% | Population Pyknosed Nuclei (%) [10]: 21% | Population Tubulin-Different-Phenotype (%) [10]: 66% | Total Cell Count [10]: 226 | Population Apoptotic (%) [11]: 80% | Population Fragmented Nuclei (%) [11]: 19% | Population Healthy Nuclei (%) [11]: 22% | Population Hoechst High Intensity Objects (%) [11]: 29% | Population Membrane Permeable-Phenotype (%) [11]: 0% | Population Mitochondria Different-Phenotype (%) [11]: 100% | Population Mitotic Cells (%) [11]: 19% | Population Normal (%) [11]: 70% | Population Pyknosed Nuclei (%) [11]: 58% | Population Tubulin-Different-Phenotype (%) [11]: 93% | Total Cell Count [11]: 290 | Population Apoptotic (%) [12]: 93% | Population Fragmented Nuclei (%) [12]: 3% | Population Healthy Nuclei (%) [12]: 15% | Population Hoechst High Intensity Objects (%) [12]: 14% | Population Membrane Permeable-Phenotype (%) [12]: 5% | Population Mitochondria Different-Phenotype (%) [12]: 95% | Population Mitotic Cells (%) [12]: 6% | Population Normal (%) [12]: 85% | Population Pyknosed Nuclei (%) [12]: 80% | Population Tubulin-Different-Phenotype (%) [12]: 100% | Total Cell Count [12]: 148
